Screens from PubChem.
A selection: hits, their analogues and other compounds. The true share with any hit is near 4.9%.
RAM network inh – inhibitors of the yeast RAM network, primary screen, dse1pr::URA3 reporter, 5-FOA selection | inhibition, % at 50 µM | S. cerevisiae dse1pr::URA3 reporter, 5-FOA growth OD615, 2 d; analog-sensitive cbk1-as2 kinase mutant strain | 1.8% of 190,000 active | AID 868, 2007;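 active = inhibition above a set limit, 3 SD over mean compound inhibition, cut at about 8.4% in these data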;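 also: inhibition rescues growth on 5-FOA so higher OD means more RAM inhibition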
NPY-Y2 antag – NPY-Y2 receptor antagonists, primary screen, cell-based; inhibition, % at 2.7 µM; 0.99% of 140,000 active; Neuropeptide Y receptor type 2 (Homo sapiens), P49146; NPY-Y2 expressing cells, antagonist mode; in the data active = inhibition above about 17%
Target sequence (P49146 whole entry, looked up): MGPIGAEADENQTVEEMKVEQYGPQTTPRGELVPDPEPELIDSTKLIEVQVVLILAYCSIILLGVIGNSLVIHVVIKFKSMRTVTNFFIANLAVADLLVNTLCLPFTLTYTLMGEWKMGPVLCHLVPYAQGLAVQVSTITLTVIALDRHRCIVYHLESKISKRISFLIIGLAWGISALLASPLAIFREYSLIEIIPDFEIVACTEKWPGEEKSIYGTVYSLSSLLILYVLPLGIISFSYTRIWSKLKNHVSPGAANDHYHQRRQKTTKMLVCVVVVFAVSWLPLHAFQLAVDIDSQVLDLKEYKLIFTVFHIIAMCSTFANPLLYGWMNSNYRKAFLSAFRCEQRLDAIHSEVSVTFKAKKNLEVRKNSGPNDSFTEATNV
WT yeast gro inh – growth inhibition of WT strain, primary screen, mitochondrial fusion inhibitor project, WT and mutant strains, chemical genetic. mitochondrial fusion phenotypic screen. inhibition, % at 10 µM. 2.1% of 190,000 active; in the data active = inhibition above about 58%; tested in S. cerevisiae
NPY-Y1 PAM-ag – NPY-Y1 receptor potentiators or agonists, primary screen, cell-based | Neuropeptide Y receptor type 1 (Homo sapiens), P25929 | NPY-Y1 expressing cells, potentiator/agonist activation | activation, % at 3.6 µM | 0.37% of 220,000 active; in the data active = activation above about 33%, passing the limit was not always enough;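 also: cells stimulated with NPY at EC10 then isoproterenol at EC100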
NPY2 pot ag – NPY-Y2 potentiators or agonists, primary screen, cell-based; Neuropeptide Y receptor type 2 (Homo sapiens), P49146; cells expressing NPY-Y2, potentiator/agonist read-out; activation, % at 3.6 µM; 0.45% of 220,000 active; AID 1359, 2008; in the data active = activation above about 27%;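 also: cells stimulated with NPY near EC25 plus isoproterenol at EC100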
NPY-Y1 antag – NPY-Y1 receptor antagonists, primary screen, cell-based; inhibition, % at 3.6 µM; 1% of 200,000 active; Neuropeptide Y receptor type 1 (Homo sapiens), P25929; HEK293-CNG Y1 cells, membrane potential fluorescence; NPY at EC95, then isoproterenol;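 active = inhibition above the campaign mean inhibition of all tested compounds plus 3 SD, cut at about 20% in these data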
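Assay system: HEK293 Y1/CNG channel cell line; Doses: single compound dose of 3.6 µM, 0.4% DMSO; Timing: dye 3 h, compound 60 min room temperature, stimulation 45 min; Technique: Membrane-potential fluorescent dye readout; Measure: % inhibition of NPY effect.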
Large screens that a line does not name were inactive; ! = not active in a repeat.

Fc1ccc(-c2csc3ncnc(Nc4ccc(N5CCOCC5)cc4)c23)cc1	none
COc1ccc(/C(C)=N/NC(=O)c2ccccc2OCc2ccccc2)c(OC)c1	none (no result: NPY-Y2 antag)
CC1CCCC(C)N1C(=C(Cl)Cl)C(=C1SCCS1)[N+](=O)[O-] (configuration not stated)	RAM network inh 8.8 (no result: NPY-Y2 antag)
Cc1cccc(-n2c(SCC(N)=O)nc3c(c2=O)C2(CCCC2)Cc2ccccc2-3)c1	NPY-Y1 PAM-ag 48, NPY2 pot ag 39
COc1cc(OC)cc(C(=O)NC(=S)Nc2cc3oc4ccccc4c3cc2OC)c1	none
Cc1ccc(S(=O)(=O)N2CCCN(C(=O)OC(C)(C)C)CC2)cc1	none (no result: RAM network inh, NPY-Y2 antag, WT yeast gro inh, NPY-Y1 antag)
Cc1ccn2c(Nc3ccccc3C)c(-c3cccnc3)nc2c1	NPY-Y1 PAM-ag 61, NPY2 pot ag 53 (no result: NPY-Y2 antag)
CSc1ncccc1C(=O)OCC(=O)c1cc2ccccc2o1	none
Cc1nccn1CC(=O)N/N=C/c1c[nH]c2ccccc12	none (no result: RAM network inh, NPY-Y2 antag, WT yeast gro inh, NPY-Y1 antag)
CC/C(=C(/CC)c1ccc(O)cc1)c1ccc(O)cc1	WT yeast gro inh 76 (no result: NPY-Y2 antag)
COc1ccc(C(CC(=O)N2CCCCC2)C(C)C)cc1 (configuration not stated)	none (no result: RAM network inh, NPY-Y2 antag, WT yeast gro inh, NPY-Y1 antag)
Cc1ccc(C(C(=O)NCc2ccccc2)N(Cc2cccs2)C(=O)c2ccc3c(c2)OCCO3)cc1 (configuration not stated)	WT yeast gro inh 69
O=C(Cc1ccccc1)NNc1c2ccccc2nc2ccccc12	WT yeast gro inh 59 (no result: NPY-Y2 antag)
Cc1ccc(C(CCN(Cc2ccccc2)C(=O)c2ccco2)c2ccco2)cc1 (configuration not stated)	RAM network inh 11
COCCNC(=S)N/N=C(\C)CCc1ccc2c(c1)OCO2	none (no result: NPY-Y2 antag)
Cn1c(C(=O)N2CCc3ccccc3C2)cc2oc3ccccc3c21	WT yeast gro inh 66
Cc1ccc(C2=NNC(C(O)C(O)C(O)C(C)O)S2)cc1 (configuration not stated)	none
CC1(C)OC(=O)N(CC(=O)Nc2cccc(C(F)(F)F)c2)C1(C)O (configuration not stated)	none (no result: NPY-Y2 antag)
Fc1ccccc1C1c2cccn2CCN1C(=S)Nc1ccc(Br)cc1 (configuration not stated)	WT yeast gro inh 62 (no result: NPY-Y2 antag)
O=C(NCC1CCCO1)c1cc(-c2ccco2)nc2ccccc12 (configuration not stated)	none
O=C(O/N=C1\CCCCC1c1ccc([N+](=O)[O-])cc1[N+](=O)[O-])c1c(F)cccc1F (configuration not stated)	none
CCN1C(=O)/C(=C\c2nc3ccccc3c(=O)n2-c2ccccc2)c2ccccc21	RAM network inh 9.6
Fc1ccc(-c2csc3ncnc(N4CCc5ccccc5C4)c23)cc1	RAM network inh 9.1, WT yeast gro inh 66
CCc1cc2cc(C)ccc2nc1SCC(=O)Nc1cc(C)on1	none
COc1ccc(/C=N\NC(=O)COc2ccccc2Cl)cc1Cn1nc(C)cc1C	none
Cc1cc(NC2CCCCC2)nc(NCc2ccccc2)n1	NPY-Y2 antag 23.8, NPY-Y1 antag 23.0
Cc1ccccc1-c1ccc(C(=O)Nc2cccc(F)c2)o1	WT yeast gro inh 58
CC(=O)N(C)c1ccc(OCC(O)Cn2c(C)nc3ccccc32)cc1 (configuration not stated)	none (no result: NPY-Y2 antag)
Fc1ccc(Cn2cccc2C2=NC(c3ccccc3)CO2)cc1 (configuration not stated)	none (no result: NPY-Y2 antag)
Cn1c(=O)c2c(nc(CN3CCc4ccccc4C3)n2CCc2ccccc2)n(C)c1=O	NPY-Y1 antag 26 (no result: RAM network inh, WT yeast gro inh)
Cc1cccc(N=Nc2c(C)[nH]n(C(N)=S)c2=O)c1C	WT yeast gro inh 72 (no result: NPY-Y2 antag)
Cc1ccc(-c2csc3nc(C)n(N)c(=O)c23)cc1	none (no result: NPY-Y2 antag)
O=C(NNC(=O)c1sccc1-n1cccc1)c1ccc(F)cc1	none (no result: NPY-Y2 antag)
CCCOc1ccc(-c2nn(-c3ccccc3)cc2/C=C2\SC(N)=NC2=O)cc1	RAM network inh 8.8
Cc1nc2ccc(S(=O)(=O)Nc3cccc(-c4nc5cccnc5s4)c3C)cc2s1	none
Cn1ncc(Cl)c1C(=O)Nc1cccnc1	NPY-Y1 PAM-ag 43
Cc1nn(C(=O)c2ccco2)c(C)c1Sc1ccc(Br)cc1	RAM network inh 8.8
CCCCNC(=O)CN1CCC2(O)CCCCC2C1c1ccccc1OC (configuration not stated)	none
CC1CCC(C(C)C)C(OCC(O)CN2CCOCC2)C1 (configuration not stated)	NPY-Y1 PAM-ag 74, NPY2 pot ag 76 (no result: WT yeast gro inh)
COc1ccc(N2CCN(C(=O)CSc3nnc4nc(C)cc(C)n34)CC2)cc1	none (no result: RAM network inh, WT yeast gro inh)
O=C1c2cccc3c([N+](=O)[O-])ccc(c23)C(=O)N1Cc1cccnc1	WT yeast gro inh 64.4 (no result: NPY-Y2 antag)
CC1CCN(C(=O)c2ccc3c(c2NCCO)C(=O)c2ccccc2C3=O)CC1	WT yeast gro inh 71.3
N#Cc1cc(-c2ccccc2)cnc1Sc1ccc(Cl)cc1	none
O=C(CCC(=O)OCC(=O)c1cccc([N+](=O)[O-])c1)Nc1cccc(Cl)c1Cl	none
O=C(NC1CCCCCCC1)C1CCCN(S(=O)(=O)c2cnc[nH]2)C1 (configuration not stated)	NPY2 pot ag 42
CCOC(=O)C1(Cc2cccc(OC)c2)CCN(Cc2ccc3c(c2)OCCO3)CC1	none (no result: NPY-Y2 antag)
COc1ccc(NC(=O)c2ccc(OC(F)F)cc2)cc1Cl	none
COc1ccc(Cl)cc1S(=O)(=O)N1CCN(c2ccc(F)cc2)CC1	none
CCOC(=O)c1cc(C)sc1NC(=S)Nc1ccccc1	none
COc1cc(/C=C2\SC(=O)N(Cc3ccc(F)cc3)C2=O)cc([N+](=O)[O-])c1O	WT yeast gro inh 62 (no result: NPY-Y2 antag)
c1ccc(-c2ccc(C(c3ccccc3)n3ccnc3)cc2)cc1 (configuration not stated)	WT yeast gro inh 73!
CN(C)c1ccc(N=Nc2ccccc2C(=O)OCC(=O)N2CCCC2)cc1	none
COC(=O)c1ccn(C(=O)c2ccc(Cl)cc2)n1	WT yeast gro inh 93
CCn1c(SCC(=O)Nc2nccs2)nnc1-c1ccc(C)cc1	none
O=C(NNC(=S)NCc1ccccc1)c1ccc2c(c1)OCO2	none
COc1ccccc1Cn1[nH]nnc1=S	none (no result: RAM network inh, NPY-Y2 antag, WT yeast gro inh, NPY-Y1 antag)
CSc1c(C#N)c(N)nc2sc(C(=O)c3ccccc3)c(N)c12	none (no result: RAM network inh, NPY-Y2 antag, WT yeast gro inh, NPY-Y1 antag)
CCOC(=O)c1c(-c2ccc(C)cc2)csc1NC(=O)C1CCCO1 (configuration not stated)	WT yeast gro inh 58
O=C(Cn1nnc(-c2cccc(C(F)(F)F)c2)n1)NC(=O)NCc1ccco1	NPY-Y2 antag 21.0
COc1ccc(C(C(=O)OC(C)CN(C)C)c2ccccc2)cc1 (configuration not stated)	none
